Screening results: PubChem BioAssay, Sanford-Burnham Center for Chemical Genomics
hIAP inh – human IAP inhibitors, primary screen, biochemical, luminescence, uHTS; Intestinal-type alkaline phosphatase (Homo sapiens), P09923; purified IAP, CDP-Star luminescence, 30 min; inhibition, % at 10 µM; actives 0.12% (n = 330,000);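 active = inhibition reaching a set limit with compound at 10 µM in the primary screen, cut at about 35% in these data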;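 also: plate controls were DMSO wells with enzyme for no effect and no-enzyme buffer wells for full effect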
Target sequence (P09923 whole entry, looked up): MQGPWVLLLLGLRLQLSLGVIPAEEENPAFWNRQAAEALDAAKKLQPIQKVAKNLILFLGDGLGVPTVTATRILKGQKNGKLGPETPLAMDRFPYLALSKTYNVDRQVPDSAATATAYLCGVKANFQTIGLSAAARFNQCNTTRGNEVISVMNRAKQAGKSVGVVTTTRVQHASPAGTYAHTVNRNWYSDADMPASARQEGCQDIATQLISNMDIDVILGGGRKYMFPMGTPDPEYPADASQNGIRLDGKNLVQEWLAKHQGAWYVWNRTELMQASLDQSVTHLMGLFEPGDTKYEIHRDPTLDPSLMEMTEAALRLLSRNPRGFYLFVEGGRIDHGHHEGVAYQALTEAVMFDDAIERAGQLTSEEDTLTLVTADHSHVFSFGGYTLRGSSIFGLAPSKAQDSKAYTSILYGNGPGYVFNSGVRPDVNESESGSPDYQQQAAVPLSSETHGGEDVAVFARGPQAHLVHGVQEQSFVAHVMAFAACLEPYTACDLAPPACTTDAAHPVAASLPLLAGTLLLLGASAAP
mIAP act – activators of mouse IAP, primary screen, biochemical, luminescence, uHTS | muIAP, CDP-Star luminescence, 30 min; stronger effect = higher value; 1 = vehicle-only enzyme signal, 0 = enzyme-free wells | activation factor at 10 µM | actives 0.24% (n = 330,000) | AID 2805, 2010;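 active = activation factor of at least 2 at 20 µM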
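System: mouse IAP enzyme. Reagent: CDP-Star chemiluminescent phosphatase substrate. Benchmarks: DMSO wells, no-enzyme wells. Times: 30 min enzyme-substrate-compound incubation at room temperature. Detection: luminescence from enzymatic CDP-Star hydrolysis. Doses: test compounds delivered from DMSO solution.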
bIAP activator – bovine intestinal alkaline phosphatase activators, primary screen, biochemical, bovine IAP, CDP-star luminescence; alkaline phosphatase, intestinal [Bos taurus]; purified bovine IAP, 30 min; stronger effect = higher value; fold of DMSO-control signal, blank-subtracted; activation factor at 20 µM; actives 0.17% (n = 200,000);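 active = activation factor of 2 or more at 20 µM, a signal rise over negative controls twice the positive control's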
mIAP inh – inhibitors of mouse IAP, primary screen, biochemical, luminescence, uHTS | actives 0.2% (n = 330,000) | purified mouse IAP, CDP-Star luminescence, 30 min | AID 2806, 2010 | intestinal alkaline phosphatase [Mus musculus] | inhibition, % at 10 µM;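 active = inhibition of at least 40% at 10 µM in the primary screen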;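 also: plate controls were DMSO with enzyme for no effect and no enzyme wells for full effect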
bIAP inhibitor – bovine intestinal alkaline phosphatase inhibitors, primary screen, selectivity assay for TNAP inhibitor project, biochemical, bovine IAP, CDP-star luminescence; alkaline phosphatase, intestinal [Bos taurus]; inhibition, % at 20 µM; purified bovine IAP, 30 min; 190,000 tested, under 10 active;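 active = over 50% inhibition of intestinal alkaline phosphatase at 20 µM in the single-dose screen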
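test system = bovine IAP enzyme | medium = DEA buffer 100 mM, pH 9.8, with MgCl2 1.0 mM, ZnCl2 0.02 mM | detection = luminescence | dosing = single compound dose of 20 µM, 2% DMSO final | incubation = 30 min reaction at room temperature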
hIAP act – human IAP activators, primary screen, biochemical, luminescence, uHTS; purified human IAP, CDP-Star luminescence, 30 min; stronger effect = higher value; 1 = vehicle-only enzyme, 0 = enzyme-free background; actives 0.16% (n = 330,000); activation factor at 10 µM; AID 2524, 2010;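 active = activation factor of the enzyme at least 2-fold when tested at 20 µM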
mIAP inh conf – inhibitors of mouse IAP, confirmation, biochemical, luminescence, single concentration | shares compounds with mIAP inh | actives 4.7% (n = 11,000) | purified mouse IAP, CDP-Star luminescence, 30 min | inhibition, % at 10 µM;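 active = inhibition of at least 40% at 10 µM in either of the two replicates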;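 also: plate controls were DMSO wells with enzyme for no effect and buffer wells lacking enzyme for full effect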
Numbers without * were called inactive; . = no result shown. Shown are actives, neighbours in structure and some others; about 0.77% of the full set was active somewhere.

SMILES	hIAP inh	mIAP act	bIAP activator	mIAP inh	bIAP inhibitor	hIAP act	mIAP inh conf
CCCCCCn1ccc(=N)cc1	-15	1	0.9	-1	11	1.1	.
C#CCOCCOCCOCCNc1nc(N2CCN(C(=O)CCCCCCCCCCNC(=O)[C@H]([C@@H](C)CC)n3cc(CCCCCN)nn3)CC2)nc(N2CCN(C(=O)CCCCCCCCCCNC(=O)[C@H](CO)n3cc(CCCCCN)nn3)CC2)n1	3	2.1*	.	-110	.	0.97	-151
Cc1ccc(-c2nnc(SCC(=O)N/N=C/c3ccc(C(=O)O)cc3)n2C2CCCCC2)cc1	13	0.93	.	7	.	0.87	.
Cc1ccc(NC(=O)NCC2CCN(Cc3cccc(Cl)c3)CC2)c(Cl)c1	-46	3.5*	1.2	-246	-20	1.5	-120
CCc1ccc(NC(=O)NC2CCCCCCC2)cc1	-56	2.7*	.	-172	.	1.6	-213
Oc1ccc(Cl)cc1-c1cc(-c2ccco2)[nH]n1	1	0.2	1.1	80*	-11	0.99	80*
COC(=O)CSc1nc2cc3c(cc2cc1C)OCO3	2	0.94	0.9	6	13	0.98	.
Cc1cc(=O)cc(C)n1-c1ccccc1Br	2	0.95	.	4	.	0.98	.
O=C(Nc1cccc(Cl)c1)Nc1cc(S(=O)(=O)N2CCOCC2)ccc1N1CCCC1	-18	3.7*	1	-272	-2	1.2	.
O=C(CSc1ncnc2sc3c(c12)CCC3)Nc1ccccc1C(=O)O	7	1	.	0	.	0.93	.
CC(C)(C)c1ccc(O)c(N=Cc2cc3c(cc2[N+](=O)[O-])OCO3)c1	7	0.58	.	42*	.	0.93	49*
COc1ccccc1C(CC(=O)Nc1ccc(Cl)cc1)c1ccc(OC(C)C)cc1 (stereo unspecified)	-28	3.7*	0.4	-268	.	1.3	-91
COc1cc(C(=O)OCCc2cc3ccccc3c(=O)o2)cc(OC)c1OC	7	0.99	.	1	.	0.93	.
Cc1cccc(NC(=S)NCC(c2ccccc2)N(C)C)c1 (stereo unspecified)	-3	1.1	0.8	-9	17	1	.
CC1CCN(S(=O)(=O)c2cccc(C(=O)NNC(=O)c3ccco3)c2)CC1	-56	0.82	.	18	.	1.6	.
Cc1ccc(NC(=S)NCc2ccccc2)cc1S(=O)(=O)N1CCCCC1	-58	5.8*	1.4	-481	-38	1.6	-187
CCOC(=O)c1c(-c2ccc(C)cc2)csc1NC(=O)CCSc1nnc2ccccn12	3	0.98	1	2	2	0.97	.
CC(=O)Oc1cc(O)c2c(=O)c(OC(C)=O)c(-c3ccc(OC(C)=O)c(OC(C)=O)c3)oc2c1	31	0.57	.	43*	.	0.69	45*
N#CC1=C(N)SC(N)=C(C#N)C1c1ccoc1	8	0.23	1.1	77*	-10	0.92	76*
NS(=O)(=O)c1ccc(NC(=S)NC(=O)/C=C/c2ccco2)cc1	4	0.092	0.9	91*	9	0.96	77*
O=c1ccc2cc3c([nH]c4ccc(Br)cc43)oc-2c1O	25	0.52	1	48*	2	0.75	44*
S=C(NCc1ccccc1)NC1CCSc2ccccc21 (stereo unspecified)	-6	4.4*	.	-342	.	1.1	-151
O=C(N/N=C\c1ccc([N+](=O)[O-])o1)c1cncc(Br)c1	10	0.65	.	35	.	0.9	.
COc1ccc(C(=O)OCC(=O)Nc2ncc([N+](=O)[O-])s2)cc1OC	12	0.37	.	63*	.	0.88	76*
COc1ccc(S(=O)(=O)Nc2ccc(O)c(Sc3ncn[nH]3)c2)cc1	-13	0.37	1.1	63*	-9	1.1	72*
SMILES	hIAP inh	mIAP act	bIAP activator	mIAP inh	bIAP inhibitor	hIAP act	mIAP inh conf
CNc1nc2c(c(=O)[nH]c(=O)n2C)n1CCCc1ccccc1	-6	0.96	.	4	.	1.1	.
O=S(=O)(NCC(O)c1ccccc1)c1cc(Cl)sc1Cl (stereo unspecified)	0	1	.	-1	.	1	.
Cc1cccc(-c2n[nH]c(=S)n2/N=C/C=C/c2ccco2)c1	-8	0.54	.	46*	.	1.1	53*
COc1ccc(S(=O)(=O)/N=C2/NC(=O)/C(=C\c3ccco3)S2)cc1	2	0.42	1.4	58*	-41	0.98	64*
Cc1cccc(NC(=S)NC2CCSc3ccccc32)c1 (stereo unspecified)	-1	4.3*	.	-329	.	1	-242
N#CC1=C(N)C2=C(N3CCCCC3)CCCC2C1(C#N)C#N (stereo unspecified)	-2	0.77	0.3	23	.	1	40*
N#C/C(=C\c1ccc(O)c(O)c1)C(=O)Nc1cccc2ncccc12	32	0.34	.	66*	.	0.68	76*
CNC(=O)Nc1cccc(C(F)(F)F)c1	6	0.91	0.9	9	6	0.94	.
OC[C@@H]1[C@@H](c2ccccc2)C(c2ccc(F)cc2)=NN1c1ccccc1	.	1.8	.	-84	.	.	.
CCOc1cc(C(=O)OCC(=O)Nc2cccc(S(=O)(=O)NC3=NCCCCC3)c2)cc(OCC)c1OCC	-16	1.2	.	-25	.	1.2	.
CC(Cc1ccc(O)c(O)c1)C(C)Cc1ccc(O)c(O)c1 (stereo unspecified)	-14	0.42	.	58*	.	1.1	51*
CCC(C)NC(=O)Nc1ccc2c(c1)N(C)C(=O)c1ccccc1S2 (stereo unspecified)	-6	3.4*	3.6*	-240	-260	1.1	-100
Cc1cccc(OCC(=O)NCc2ccc(F)cc2)c1	-30	1	.	-3	.	1.3	.
CCOC(=O)c1cccnc1SCc1cc(=O)n2ccccc2n1	2	1	0.8	-4	16	0.98	.
CCN(C[C@H]1N[C@@](C)(C(=O)OC)[C@H]2C(=O)N(C)C(=O)[C@@H]12)C(=O)COc1ccccc1	13	1	.	-4	.	0.87	.
CN(Cc1ccc(Cl)c(Cl)c1)C(=O)C1CSC2(C)CCC(=O)N12 (stereo unspecified)	2	0.96	.	4	.	0.98	.
COc1ccc(CCNC(=O)COc2ccc(S(=O)(=O)N3CCOCC3)cc2C)cc1	2	0.99	.	1	.	0.98	.
CSCCC(NS(=O)(=O)c1ccccc1F)C(=O)NC(C)c1ccccc1 (stereo unspecified)	10	0.99	1.1	1	-13	0.9	.
